Reference: ChEMBL document CHEMBL2010675, “Discovery of GS-9451: an acid inhibitor of the hepatitis C virus NS3/4A protease” (Bioorg Med Chem Lett, 2012)
In brackets after ≈: the same amount, converted by molar mass. Values belong to the molecule of their own block, whether it stands above or below them.

Columns and labels:
Hepatitis C virus [1] = assay: Antiviral activity against Hepatitis C virus genotype 1b infected in human Huh cells by luciferase reporter gene based replicon assay; type: functional, organism-based, Hepacivirus hominis
In short: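 EC50 from a cell-based assay in Huh-luc cells carrying a subgenomic HCV genotype 1b replicon, with luciferase reporter read-out.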

Hepatitis C virus [2] = assay: Inhibition of Hepatitis C virus genotype 1b NS3/4A protease; set-up: species or system Hepatitis C virus subtype 1b
[3] = Permeability from apical to basolateral side in human Caco2 cells; type: ADME, cell-based; details: Caco-2, read-out: permeability
[4] = Permeability from basolateral to apical side in human Caco2 cells; type: ADME, cell-based; details: Caco-2, read-out: permeability
[5] = Thermodynamic solubility of the compound at pH 2.2; type: physicochemical; details: buffer; for solubility thermodynamic: read-out: Therm_solubility
[6] = Thermodynamic solubility of the compound at pH 7.3; type: physicochemical; details: buffer, read-out: Therm_solubility
[7] = Oral bioavailability in cynomolgus monkey at 4 mg/kg; type: ADME, organism-based, Macaca fascicularis; details: in vivo
In short: (§1)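 Dosed at 1.0 mg/kg iv and 4.0 mg/kg po; plasma drug levels followed to derive iv t1/2, oral AUC, clearance, Vdss and oral bioavailability (F).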

Hepatitis C virus [8] = assay: Antiviral activity against Hepatitis C virus genotype 1a infected in human assessed as log decrease in viral RNA level at 200 mg, po for 3 days; type: functional, Hepacivirus hominis, subtype 1a
[9] = Inhibition of cytochrome P450 up to 25 uM; type: ADME
[10] = Half life in cynomolgus monkey at 1 mg/kg, iv; type: ADME, organism-based, Macaca fascicularis; set-up: dose 1 mg/kg, route intravenous; details: in vivo; in short: as §1
[11] = Half life in cynomolgus monkey microsomes; type: ADME, Macaca fascicularis, Microsome
[12] = biological target: Multidrug resistance-associated protein 1 (Homo sapiens, UniProt P33527); assay: Inhibition of MRP1
[13] = Plasma concentration in human at 300 mg after 24 hrs
[14] = Oral bioavailability in rat at 4 mg/kg; type: ADME, organism-based; details: in vivo
[15] = Drug excretion in rat bile at 1 mg/kg, iv; type: ADME, organism-based; set-up: dose 1 mg/kg, route intravenous; details: read-out: Drug excretion
In short: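 Bile-duct cannulated rats given drug intravenously; bile collected and the fraction of total dose recovered as parent compound and as glucuronide conjugates measured.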

[16] = Volume of distribution at steady state in rat at 1 mg/kg, iv and 4 mg/kg, po; type: ADME, organism-based; details: in vivo, read-out: Vdss
[17] = Fraction unbound in cynomolgus monkey plasma; type: ADME, cell-free, Macaca fascicularis
[18] = Clearance in dog at 1 mg/kg, iv and 4 mg/kg, po; type: ADME, organism-based, Canis lupus familiaris; details: in vivo; in short: as §1
[19] = Half life in dog at 1 mg/kg, iv; type: ADME, organism-based, Canis lupus familiaris; set-up: dose 1 mg/kg, route intravenous; details: in vivo; in short: as §1
[20] = Clearance in cynomolgus monkey at 1 mg/kg, iv and 4 mg/kg, po; type: ADME, organism-based, Macaca fascicularis; details: in vivo; in short: as §1
[21] = Half life in dog microsomes; type: ADME, Canis lupus familiaris, Microsome
[22] = Cmax in dog at 4 mg/kg, po; type: ADME, organism-based, Canis lupus familiaris; set-up: dose 4 mg/kg, route oral; details: in vivo
[23] = Fraction unbound in rat plasma; type: ADME, cell-free
[24] = Half life in rat at 1 mg/kg, iv; type: ADME, organism-based; set-up: dose 1 mg/kg, route intravenous; details: in vivo
Hepatitis C virus [25] = assay: Antiviral activity against Hepatitis C virus genotype 1a infected in human assessed as log decrease in viral RNA level at 400 mg, po for 3 days; type: functional, Hepacivirus hominis, subtype 1a
[26] = biological target: T1, Broad substrate specificity ATP-binding cassette transporter ABCG2 (Homo sapiens, UniProt Q9UNQ0); assay: Inhibition of BCRP; type: ADME
T1 sequence (Q9UNQ0 whole entry): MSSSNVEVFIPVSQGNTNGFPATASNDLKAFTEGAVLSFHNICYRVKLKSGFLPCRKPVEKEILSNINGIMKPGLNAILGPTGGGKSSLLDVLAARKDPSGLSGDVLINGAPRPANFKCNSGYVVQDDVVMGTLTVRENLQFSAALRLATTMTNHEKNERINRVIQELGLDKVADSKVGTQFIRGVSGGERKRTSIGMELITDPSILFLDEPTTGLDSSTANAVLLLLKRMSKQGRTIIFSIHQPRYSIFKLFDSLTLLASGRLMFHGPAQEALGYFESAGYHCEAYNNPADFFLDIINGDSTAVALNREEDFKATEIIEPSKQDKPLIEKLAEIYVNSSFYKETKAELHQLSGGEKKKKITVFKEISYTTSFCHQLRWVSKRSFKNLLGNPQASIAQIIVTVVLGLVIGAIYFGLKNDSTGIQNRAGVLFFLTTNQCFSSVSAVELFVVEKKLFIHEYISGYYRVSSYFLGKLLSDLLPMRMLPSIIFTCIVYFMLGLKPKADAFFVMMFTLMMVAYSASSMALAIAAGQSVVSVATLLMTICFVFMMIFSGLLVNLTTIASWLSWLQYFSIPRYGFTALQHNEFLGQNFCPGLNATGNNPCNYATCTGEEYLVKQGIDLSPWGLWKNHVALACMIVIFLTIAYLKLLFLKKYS

[27] = biological target: Voltage-gated inwardly rectifying potassium channel KCNH2 (Homo sapiens, UniProt Q12809); assay: Inhibition of human Erg up to 25 uM
[28] = Fraction unbound in dog plasma; type: ADME, cell-free, Canis lupus familiaris
Canis familiaris = assay: AUC in dog at 4 mg/kg, po; type: ADME, organism-based, Canis lupus familiaris, Plasma; set-up: dose 4 mg/kg, route oral; details: in vivo; in short: as §1
[29] = Cmax in rat at 4 mg/kg, po; type: ADME, organism-based; set-up: dose 4 mg/kg, route oral; details: in vivo
[30] = Selectivity for hepatitis C virus NS3/4A protease over human cathepsin L
[31] = Half life in rat microsomes; type: ADME, Microsome
[32] = Inhibition of p-glycoprotein
[33] = Clearance in rat at 1 mg/kg, iv and 4 mg/kg, po; type: ADME, organism-based; details: in vivo
[34] = Volume of distribution at steady state in cynomolgus monkey at 1 mg/kg, iv and 4 mg/kg, po; type: ADME, organism-based, Macaca fascicularis; details: in vivo, read-out: Vdss; in short: as §1
Rattus norvegicus = assay: AUC in rat at 4 mg/kg, po; type: ADME, organism-based, Plasma; set-up: dose 4 mg/kg, route oral; details: in vivo
[35] = Selectivity for hepatitis C virus NS3/4A protease over human cathepsin D
Hepatitis C virus [36] = assay: Antiviral activity against Hepatitis C virus genotype 1a infected in human assessed as log decrease in viral RNA level at 60 mg, po for 3 days; type: functional, Hepacivirus hominis, subtype 1a
[37] = Selectivity for hepatitis C virus NS3/4A protease over human proteinase 3
[38] = Volume of distribution at steady state in dog at 1 mg/kg, iv and 4 mg/kg, po; type: ADME, organism-based, Canis lupus familiaris; details: in vivo, read-out: Vdss; in short: as §1
[39] = biological target: ATP-binding cassette sub-family C member 2 (Homo sapiens, UniProt Q92887); assay: Inhibition of MRP2
[40] = Elimination half life in human at 10 to 1000 mg; details: in vivo, read-out: beta t1/2 (converted)
[41] = Half life in human microsomes; type: ADME, Microsome
[42] = Selectivity for hepatitis C virus NS3/4A protease over human leukocyte elastase
[43] = Cmax in cynomolgus monkey at 4 mg/kg, po; type: ADME, organism-based, Macaca fascicularis; set-up: dose 4 mg/kg, route oral; details: in vivo
[44] = Fraction unbound in human plasma; type: ADME, cell-free
[45] = Oral bioavailability in dog at 4 mg/kg; type: ADME, organism-based, Canis lupus familiaris; details: in vivo; in short: as §1
Cynomolgus monkey = assay: AUC in cynomolgus monkey at 4 mg/kg, po; type: ADME, organism-based, Macaca fascicularis, Plasma; set-up: dose 4 mg/kg, route oral; details: in vivo; in short: as §1

ATP-binding cassette sub-family C member 2, sequence (Q92887 whole entry): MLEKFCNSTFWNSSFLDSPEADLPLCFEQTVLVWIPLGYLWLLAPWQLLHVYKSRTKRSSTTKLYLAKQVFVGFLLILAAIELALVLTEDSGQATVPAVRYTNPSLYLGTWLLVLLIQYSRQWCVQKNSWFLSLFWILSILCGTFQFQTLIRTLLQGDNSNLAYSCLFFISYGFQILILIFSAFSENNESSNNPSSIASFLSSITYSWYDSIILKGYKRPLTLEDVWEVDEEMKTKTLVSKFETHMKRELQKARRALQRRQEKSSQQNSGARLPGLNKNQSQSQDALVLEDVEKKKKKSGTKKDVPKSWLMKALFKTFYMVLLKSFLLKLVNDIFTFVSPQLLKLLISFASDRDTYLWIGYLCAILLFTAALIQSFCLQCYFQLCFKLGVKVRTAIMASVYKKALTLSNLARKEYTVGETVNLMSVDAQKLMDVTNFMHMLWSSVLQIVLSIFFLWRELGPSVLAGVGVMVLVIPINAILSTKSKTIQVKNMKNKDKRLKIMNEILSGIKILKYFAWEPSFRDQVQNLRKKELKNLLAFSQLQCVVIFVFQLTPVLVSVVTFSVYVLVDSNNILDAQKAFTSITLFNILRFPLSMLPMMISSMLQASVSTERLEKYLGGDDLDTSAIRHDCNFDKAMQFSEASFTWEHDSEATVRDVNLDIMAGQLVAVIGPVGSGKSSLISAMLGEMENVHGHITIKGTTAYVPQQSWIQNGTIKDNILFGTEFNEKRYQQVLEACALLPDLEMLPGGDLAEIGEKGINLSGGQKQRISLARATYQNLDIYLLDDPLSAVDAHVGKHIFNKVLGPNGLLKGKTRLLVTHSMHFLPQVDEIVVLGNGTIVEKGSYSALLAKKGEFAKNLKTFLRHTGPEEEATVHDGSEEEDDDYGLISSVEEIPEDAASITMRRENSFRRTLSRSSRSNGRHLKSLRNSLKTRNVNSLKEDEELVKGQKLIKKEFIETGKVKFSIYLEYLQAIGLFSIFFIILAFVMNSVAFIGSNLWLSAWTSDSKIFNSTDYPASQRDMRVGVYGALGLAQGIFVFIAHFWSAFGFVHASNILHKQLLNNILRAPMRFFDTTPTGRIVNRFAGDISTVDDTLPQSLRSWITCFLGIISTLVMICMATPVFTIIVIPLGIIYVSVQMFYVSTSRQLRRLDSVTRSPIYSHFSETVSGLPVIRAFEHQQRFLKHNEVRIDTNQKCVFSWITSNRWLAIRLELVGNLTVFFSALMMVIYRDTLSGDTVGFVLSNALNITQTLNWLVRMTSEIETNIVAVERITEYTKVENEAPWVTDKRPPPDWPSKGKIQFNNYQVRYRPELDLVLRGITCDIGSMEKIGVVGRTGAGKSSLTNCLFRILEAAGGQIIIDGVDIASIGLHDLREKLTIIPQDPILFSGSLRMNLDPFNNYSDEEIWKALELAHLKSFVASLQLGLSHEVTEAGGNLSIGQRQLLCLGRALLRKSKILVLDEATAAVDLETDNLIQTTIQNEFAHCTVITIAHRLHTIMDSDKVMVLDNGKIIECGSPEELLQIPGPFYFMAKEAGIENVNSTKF
Multidrug resistance-associated protein 1, sequence (P33527 whole entry): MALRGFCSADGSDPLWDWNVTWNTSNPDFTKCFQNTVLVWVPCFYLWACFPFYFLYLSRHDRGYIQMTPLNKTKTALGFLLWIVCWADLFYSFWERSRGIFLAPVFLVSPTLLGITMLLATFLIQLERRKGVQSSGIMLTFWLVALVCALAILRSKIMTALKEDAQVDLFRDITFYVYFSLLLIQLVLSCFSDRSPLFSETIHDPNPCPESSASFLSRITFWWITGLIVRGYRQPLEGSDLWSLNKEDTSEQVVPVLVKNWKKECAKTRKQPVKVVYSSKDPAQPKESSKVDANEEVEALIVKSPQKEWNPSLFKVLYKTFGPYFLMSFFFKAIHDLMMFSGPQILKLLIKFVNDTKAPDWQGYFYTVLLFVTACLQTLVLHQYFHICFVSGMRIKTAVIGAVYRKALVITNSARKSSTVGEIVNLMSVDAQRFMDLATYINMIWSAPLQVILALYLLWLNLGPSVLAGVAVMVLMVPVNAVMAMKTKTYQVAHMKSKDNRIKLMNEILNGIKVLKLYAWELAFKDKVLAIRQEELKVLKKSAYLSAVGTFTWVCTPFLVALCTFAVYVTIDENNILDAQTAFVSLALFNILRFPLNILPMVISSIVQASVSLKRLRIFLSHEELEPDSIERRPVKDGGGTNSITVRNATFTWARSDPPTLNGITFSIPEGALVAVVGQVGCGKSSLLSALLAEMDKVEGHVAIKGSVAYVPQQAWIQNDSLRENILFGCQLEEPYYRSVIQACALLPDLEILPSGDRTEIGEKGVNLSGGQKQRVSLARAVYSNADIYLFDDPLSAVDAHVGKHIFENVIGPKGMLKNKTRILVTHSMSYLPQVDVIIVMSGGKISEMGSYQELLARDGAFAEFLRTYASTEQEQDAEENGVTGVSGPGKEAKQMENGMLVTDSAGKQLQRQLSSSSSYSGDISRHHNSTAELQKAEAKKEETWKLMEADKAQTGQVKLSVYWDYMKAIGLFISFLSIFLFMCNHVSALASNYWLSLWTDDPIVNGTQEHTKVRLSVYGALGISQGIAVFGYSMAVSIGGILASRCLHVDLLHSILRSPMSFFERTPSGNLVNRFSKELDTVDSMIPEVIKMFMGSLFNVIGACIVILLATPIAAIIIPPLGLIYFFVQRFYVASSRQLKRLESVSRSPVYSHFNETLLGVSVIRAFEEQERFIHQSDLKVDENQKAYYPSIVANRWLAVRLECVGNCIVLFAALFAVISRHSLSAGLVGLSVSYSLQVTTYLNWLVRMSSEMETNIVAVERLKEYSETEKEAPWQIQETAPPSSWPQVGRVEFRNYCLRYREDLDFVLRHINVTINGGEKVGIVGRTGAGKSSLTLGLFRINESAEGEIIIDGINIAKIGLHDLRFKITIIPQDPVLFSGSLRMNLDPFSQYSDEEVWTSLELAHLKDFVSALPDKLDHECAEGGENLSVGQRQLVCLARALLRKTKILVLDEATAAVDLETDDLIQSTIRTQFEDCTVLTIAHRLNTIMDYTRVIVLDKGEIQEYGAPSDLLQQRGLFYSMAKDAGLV
Voltage-gated inwardly rectifying potassium channel KCNH2, sequence (Q12809 whole entry): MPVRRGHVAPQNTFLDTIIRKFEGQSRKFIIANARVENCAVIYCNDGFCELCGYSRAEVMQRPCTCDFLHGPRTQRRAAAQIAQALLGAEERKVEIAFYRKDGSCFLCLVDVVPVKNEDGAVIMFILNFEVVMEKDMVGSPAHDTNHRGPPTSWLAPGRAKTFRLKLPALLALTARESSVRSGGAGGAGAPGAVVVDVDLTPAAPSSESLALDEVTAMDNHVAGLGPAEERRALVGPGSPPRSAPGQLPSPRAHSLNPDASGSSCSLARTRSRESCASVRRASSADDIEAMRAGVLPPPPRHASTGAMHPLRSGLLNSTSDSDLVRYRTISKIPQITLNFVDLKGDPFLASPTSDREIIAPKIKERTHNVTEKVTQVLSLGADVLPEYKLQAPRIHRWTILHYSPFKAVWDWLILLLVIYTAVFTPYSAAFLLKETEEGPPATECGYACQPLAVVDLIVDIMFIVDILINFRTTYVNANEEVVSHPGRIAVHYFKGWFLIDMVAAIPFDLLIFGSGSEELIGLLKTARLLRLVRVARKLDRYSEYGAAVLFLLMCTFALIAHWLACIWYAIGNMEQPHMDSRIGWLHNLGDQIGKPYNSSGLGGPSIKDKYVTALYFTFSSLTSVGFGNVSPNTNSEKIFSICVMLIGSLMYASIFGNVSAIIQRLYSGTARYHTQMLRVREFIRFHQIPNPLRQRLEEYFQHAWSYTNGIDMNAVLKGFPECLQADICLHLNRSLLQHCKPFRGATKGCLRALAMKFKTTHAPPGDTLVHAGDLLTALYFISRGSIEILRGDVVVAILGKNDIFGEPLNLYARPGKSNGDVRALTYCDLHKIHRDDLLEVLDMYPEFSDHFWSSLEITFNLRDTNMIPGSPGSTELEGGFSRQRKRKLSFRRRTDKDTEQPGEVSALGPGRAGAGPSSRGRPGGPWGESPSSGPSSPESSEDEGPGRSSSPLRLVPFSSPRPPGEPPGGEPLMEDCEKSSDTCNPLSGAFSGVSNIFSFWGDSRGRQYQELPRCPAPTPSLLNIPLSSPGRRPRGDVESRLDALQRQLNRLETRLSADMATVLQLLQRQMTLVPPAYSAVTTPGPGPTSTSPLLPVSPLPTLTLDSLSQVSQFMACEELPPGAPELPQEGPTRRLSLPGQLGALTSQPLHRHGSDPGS

EC50 (Hepatitis C virus [1]): 115 nM | IC50 (Hepatitis C virus [2]): 5 nM | Papp A→B [3]: 6.8 ×10⁻⁶ cm/s | Papp B→A [4]: 49 ×10⁻⁶ cm/s | solubility thermodynamic [5]: < 6 µM | solubility thermodynamic [6]: 9 µM (≈ 7.63 µg/mL)
SMILES: CC[C@@H]1C[C@]1(NC(=O)[C@@H]1C[C@@H](Oc2cc(-c3csc(NC(C)C)n3)nc3c(Cl)c(OC)ccc23)CN1C(=O)[C@@H](NC(=O)O[C@@H]1C[C@@H]2[C@H](C1)C2(F)F)C(C)(C)C)C(=O)O

EC50 (Hepatitis C virus [1]): 9 nM | IC50 (Hepatitis C virus [2]): 1.4 nM | Papp A→B [3]: 7.3 ×10⁻⁶ cm/s | Papp B→A [4]: 25 ×10⁻⁶ cm/s | Therm_solubility [5]: Insoluble(BLD) | solubility thermodynamic [6]: 72 µM (≈ 58.4 µg/mL)
SMILES: CC[C@@H]1C[C@]1(NC(=O)[C@@H]1C[C@@H](Oc2cc(-c3csc(NC(C)C)n3)nc3c(Cl)c(OC)ccc23)CN1C(=O)[C@@H](NC(=O)O[C@@H]1C[C@@H]2C[C@@H]2C1)C(C)(C)C)C(=O)O

bioavailability [7]: 49% | inhibition (INH) [9]: Not Active | half-life [10]: 3.9 h | half-life [11]: 1.32 h | IC50 [12]: 14900 nM | inhibition (INH) [12]: Dose-dependent effect | concentration at 24 h [13]: 400 nM | bioavailability [14]: 62% | EC50 (Hepatitis C virus [1]): 2 nM | dose excreted [15]: 45% | Vd [16]: 2.3 L/kg | fraction unbound [17]: 0.016 | clearance [18]: 4.33 mL/min/kg | half-life [19]: 4.2 h | clearance [20]: 4.83 mL/min/kg | half-life [21]: > 6.58 h | IC50 (Hepatitis C virus [2]): 3.2 nM | Cmax [22]: 3940 nM | fraction unbound [23]: 0.011 | half-life [24]: 0.62 h | IC50 [26]: 1400 nM | fraction unbound [28]: 0.026 | AUC (Canis familiaris): 21.8 µM·h | Cmax [29]: 576 nM | Selectivity ratio [30]: > 50000 | Papp A→B [3]: 0.8 ×10⁻⁶ cm/s | half-life [31]: > 6.58 h | IC50 [32]: 34000 nM | inhibition (INH) [32]: Dose-dependent effect | clearance [33]: 73.3 mL/min/kg | Vd [34]: 0.76 L/kg | AUC (Rattus norvegicus): 1.41 µM·h | Papp B→A [4]: 8.2 ×10⁻⁶ cm/s | Selectivity ratio [35]: > 50000 | Selectivity ratio [37]: > 50000 | Vd [38]: 1.15 L/kg | solubility thermodynamic [5]: 790 µM (≈ 719 µg/mL) | solubility thermodynamic [6]: 38 µM (≈ 34.6 µg/mL) | IC50 [39]: 12000 nM | inhibition (INH) [39]: Dose-dependent effect | half-life [40]: 12 h | half-life [41]: > 6.58 h | Selectivity ratio [42]: > 50000 | Cmax [43]: 3470 nM | fraction unbound [44]: 0.026 | bioavailability [45]: 142% | AUC (Cynomolgus monkey): 13.1 µM·h
SMILES: CC[C@@H]1C[C@]1(NC(=O)[C@@H]1C[C@@H](Oc2cc(-c3csc(NC(C)C)n3)nc3c(Cl)c(OCCN4CCOCC4)ccc23)CN1C(=O)[C@@H](NC(=O)O[C@@H]1C[C@@H]2C[C@@H]2C1)C(C)(C)C)C(=O)O [VEDROPREVIR]
Activity (Hepatitis C virus [8]): 3.2 log10IU/ml | Activity (Hepatitis C virus [25]): 3.6 log10IU/ml | inhibition (INH) [27]: Not Active | Activity (Hepatitis C virus [36]): 0.88 log10IU/ml

EC50 (Hepatitis C virus [1]): 7.5 nM | clearance [18]: 2.17 mL/min/kg | half-life [19]: 3 h | IC50 (Hepatitis C virus [2]): 25 nM | AUC (Canis familiaris): 19.7 µM·h | Papp A→B [3]: 6.7 ×10⁻⁶ cm/s | Papp B→A [4]: 20 ×10⁻⁶ cm/s | Vd [38]: 0.39 L/kg | solubility thermodynamic [5]: > 100 µM | solubility thermodynamic [6]: 80 µM (≈ 72.7 µg/mL) | bioavailability [45]: 32%
SMILES: CC[C@@H]1C[C@]1(NC(=O)[C@@H]1C[C@@H](Oc2cc(-c3csc(NC(C)C)n3)nc3c(Cl)c(OCCN4CCCCC4)ccc23)CN1C(=O)[C@@H](NC(=O)O[C@@H]1C[C@@H]2C[C@@H]2C1)C(C)(C)C)C(=O)O
